Measurements: ChEMBL document CHEMBL4480455, “Anti-inflammatory Property of Imperatorin on Alveolar Macrophages and Inflammatory Lung Injury” (J Nat Prod, 2019)
The source made the active and inactive calls. The rule behind the calls is not given here.

Tests used:
[1] = species on record: Mus musculus; assay: Antiinflammatory activity in mouse MHS cells assessed as reduction in zymosan-induced PGE2 production at 1.5 to 15 ug/ml preincubated for 30 mins followed by zymosan challenge and measured after 6 to 24 hrs by ELISA; type: functional, cell-based
Method in brief: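 MH-S cells pretreated for 30 min, then given zymosan 10 μg/mL for 24 h. Supernatant PGE2 measured by competitive ELISA: acetylcholinesterase tracer plus monoclonal antibody, 4 °C for 18 h, Ellman's reagent development, absorbance at 405 nm. Mean ± SD, n≥3.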

[2] = Effect on nitrite level in mouse MHS cells at 1.5 to 15 ug/ml after 30 mins by Griess assay; type: ADME, cell-based; conditions: 0.5 h
[3] = Cytotoxicity against mouse MHS cells assessed as effect on cell viability at 1.5 to 15 ug/ml measured after 30 mins by sulforhodamine B assay; type: cell-based; conditions: 0.5 h
[4] = Cytotoxicity against zymosan-induced mouse MHS cells assessed as effect on cell viability at 1.5 to 15 ug/ml preincubated for 30 mins followed by zymosan challenge and measured after 6 to 24 hrs by sulforhodamine B assay; type: cell-based
Method in brief: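 MH-S cells exposed to test agent and zymosan (10 μg/mL). Viability by sulforhodamine B: fixed in 10% trichloroacetic acid, stained 30 min with 0.4% (w/v) SRB, dissolved in 10 mM Tris, read at OD 515 nm. Mean ± SD, n≥3.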

[5] = species on record: Mus musculus; assay: Antiinflammatory activity in mouse MHS cells assessed as reduction in zymosan-induced IL-6 mRNA expression preincubated for 30 mins followed by zymosan challenge and measured after 6 to 24 hrs by TRIzol reagent based qRT-PCR analysis; type: functional, cell-based
Method in brief: (§1)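 MH-S alveolar macrophages grown in RPMI 1640 with 10% FBS at 37 °C and 5% CO2. Cells pretreated for 30 min, then given zymosan 10 μg/mL for 6 h. mRNA measured by SYBR Green real-time PCR (95 °C 10 min; 42 cycles of 95 °C 10 s, 60 °C 60 s) with actin as reference. Normalized to control; mean ± SD, n≥3.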

[6] = species on record: Mus musculus; assay: Antiinflammatory activity in mouse MHS cells assessed as reduction in zymosan-induced TNFalpha mRNA expression preincubated for 30 mins followed by zymosan challenge and measured after 6 to 24 hrs by TRIzol reagent based qRT-PCR analysis; type: functional, cell-based; method in brief: as §1
[7] = species on record: Mus musculus; assay: Antiinflammatory activity in mouse MHS cells assessed as reduction in zymosan-induced IL-6 protein expression at 1.5 to 15 ug/ml preincubated for 30 mins followed by zymosan challenge and measured after 6 to 24 hrs; type: functional, cell-based
Method in brief: (§2)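 MH-S cells pretreated for 30 min, then given zymosan 10 μg/mL for 24 h. IL-6 and TNFα protein in culture supernatant assessed by cytokine array. Values normalized to control; mean ± SD, n≥3.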

[8] = species on record: Mus musculus; assay: Antiinflammatory activity in mouse MHS cells assessed as reduction in zymosan-induced TNFalpha protein expression at 1.5 to 15 ug/ml preincubated for 30 mins followed by zymosan challenge and measured after 6 to 24 hrs; type: functional, cell-based; method in brief: as §2
[9] = target: Tyrosine-protein kinase JAK1 (Mus musculus) (UniProt P52332); assay: Inhibition of zymosan-induced JAK1 phosphorylation in mouse MHS cells preincubated for 30 mins followed by zymosan challenge and measured after 6 to 24 hrs by Western blot analysis; type: cell-based
[10] = target: Signal transducer and activator of transcription 3 (Mus musculus) (UniProt P42227); assay: Inhibition of zymosan-induced STAT3 phosphorylation in mouse MHS cells preincubated for 30 mins followed by zymosan challenge and measured after 6 to 24 hrs by Western blot analysis; type: cell-based
[11] = target: Tyrosine-protein kinase JAK1 (Mus musculus) (UniProt P52332); assay: Inhibition of zymosan-induced JAK1 phosphorylation in mouse MHS cells assessed as phosphorylated JAK1 level at 1.5 ug/ml by Western blot analysis relative to tubulin (reference value: 2.2); type: cell-based
Method in brief: (§3)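 MH-S cells pretreated, then stimulated with zymosan 10 μg/mL. Phospho-JAK1 (Y1022/1023), phospho-STAT3 (Y705) and phospho-IKKα/β detected by Western blot against total protein and tubulin. Zymosan time course 1–30 min for JAK1/STAT3 and 1–60 min for IKK. Normalized to control; mean ± SD, n≥3.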

[12] = target: Tyrosine-protein kinase JAK1 (Mus musculus) (UniProt P52332); assay: Inhibition of zymosan-induced JAK1 phosphorylation in mouse MHS cells assessed as phosphorylated JAK1 level at 15 ug/ml by Western blot analysis relative to tubulin (reference value: 2.2); type: cell-based; method in brief: as §3
[13] = target: Signal transducer and activator of transcription 3 (Mus musculus) (UniProt P42227); assay: Inhibition of zymosan-induced STAT3 phosphorylation in mouse MHS cells assessed as phosphorylated STAT3 level at 1.5 ug/ml by Western blot analysis relative to tubulin (reference value: 2.1); type: cell-based; method in brief: as §3
[14] = target: Signal transducer and activator of transcription 3 (Mus musculus) (UniProt P42227); assay: Inhibition of zymosan-induced STAT3 phosphorylation in mouse MHS cells assessed as phosphorylated STAT3 level at 15 ug/ml by Western blot analysis relative to tubulin (reference value: 2.1); type: cell-based; method in brief: as §3
[15] = target: Tyrosine-protein kinase JAK1 (Mus musculus) (UniProt P52332); assay: Effect on JAK1 phosphorylation in mouse MHS cells assessed as phosphorylated JAK1 level at 15 ug/ml by Western blot analysis relative to tubulin (reference value: 1); type: cell-based
[16] = target: Signal transducer and activator of transcription 3 (Mus musculus) (UniProt P42227); assay: Effect on STAT3 phosphorylation in mouse MHS cells assessed as phosphorylated STAT3 level at 15 ug/ml by Western blot analysis relative to tubulin (reference value: 1); type: cell-based
[17] = target: T1, I-kappa-B kinase (Mus musculus) (UniProt Q60680+O88351+O88522); assay: Inhibition of zymosan-induced IKK phosphorylation in mouse MHS cells by Western blot analysis; type: cell-based; method in brief: as §3
[18] = target: T1, I-kappa-B kinase (Mus musculus); assay: Inhibition of zymosan-induced IKK phosphorylation in mouse MHS cells assessed as phosphorylated IKK level at 1.5 ug/ml by Western blot analysis relative to tubulin (reference value: 1.8); type: cell-based; method in brief: as §3
[19] = target: T1, I-kappa-B kinase (Mus musculus); assay: Inhibition of zymosan-induced IKK phosphorylation in mouse MHS cells assessed as phosphorylated IKK level at 15 ug/ml by Western blot analysis relative to tubulin (reference value: 1.8); type: cell-based; method in brief: as §3
[20] = target: T1, I-kappa-B kinase (Mus musculus); assay: Effect on IKK phosphorylation in mouse MHS cells assessed as phosphorylated IKK level at 15 ug/ml by Western blot analysis relative to tubulin (reference value: 1); type: cell-based
[21] = target: Transcription factor p65 (Mus musculus) (UniProt Q04207); assay: Inhibition of zymosan-induced NFkappaB p65 nuclear translocation in mouse MHS cells at 15 ug/ml by DAPI staining based immunofluorescence microscopic analysis; type: cell-based
Method in brief: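 MH-S cells on coverslips pretreated, then given zymosan 10 μg/mL for 3 h. Fixed in 4% paraformaldehyde, permeabilized with 1% Triton X-100, blocked with 4% skim milk. Anti-p65 at 4 °C overnight, FITC secondary 1 h, DAPI nuclear counterstain. Fluorescence microscopy; at least three experiments.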

[22] = Effect on PGE2 level in mouse MHS cells at 1.5 to 15 ug/ml after 30 mins; conditions: 0.5 h

Chain of Signal transducer and activator of transcription 3 (Mus musculus) (P42227 whole entry): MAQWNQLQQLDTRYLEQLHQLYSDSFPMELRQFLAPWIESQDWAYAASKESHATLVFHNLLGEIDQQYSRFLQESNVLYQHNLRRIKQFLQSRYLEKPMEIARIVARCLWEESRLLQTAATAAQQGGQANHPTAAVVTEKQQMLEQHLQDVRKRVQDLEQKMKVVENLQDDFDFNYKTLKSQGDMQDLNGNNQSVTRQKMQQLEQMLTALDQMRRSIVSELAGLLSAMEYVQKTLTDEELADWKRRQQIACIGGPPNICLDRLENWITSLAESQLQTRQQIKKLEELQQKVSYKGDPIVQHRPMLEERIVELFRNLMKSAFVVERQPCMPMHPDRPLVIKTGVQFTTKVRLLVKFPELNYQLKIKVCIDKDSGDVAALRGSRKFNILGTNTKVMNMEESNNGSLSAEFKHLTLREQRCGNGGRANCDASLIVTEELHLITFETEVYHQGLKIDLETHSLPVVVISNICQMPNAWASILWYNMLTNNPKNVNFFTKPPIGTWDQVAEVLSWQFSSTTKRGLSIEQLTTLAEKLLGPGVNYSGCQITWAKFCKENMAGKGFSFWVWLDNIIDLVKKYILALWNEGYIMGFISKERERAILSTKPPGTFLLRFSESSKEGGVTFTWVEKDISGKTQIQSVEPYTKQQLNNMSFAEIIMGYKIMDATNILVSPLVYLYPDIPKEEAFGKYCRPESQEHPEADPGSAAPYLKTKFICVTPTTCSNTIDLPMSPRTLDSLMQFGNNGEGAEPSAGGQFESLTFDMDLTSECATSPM
Chain of Tyrosine-protein kinase JAK1 (Mus musculus) (P52332 whole entry): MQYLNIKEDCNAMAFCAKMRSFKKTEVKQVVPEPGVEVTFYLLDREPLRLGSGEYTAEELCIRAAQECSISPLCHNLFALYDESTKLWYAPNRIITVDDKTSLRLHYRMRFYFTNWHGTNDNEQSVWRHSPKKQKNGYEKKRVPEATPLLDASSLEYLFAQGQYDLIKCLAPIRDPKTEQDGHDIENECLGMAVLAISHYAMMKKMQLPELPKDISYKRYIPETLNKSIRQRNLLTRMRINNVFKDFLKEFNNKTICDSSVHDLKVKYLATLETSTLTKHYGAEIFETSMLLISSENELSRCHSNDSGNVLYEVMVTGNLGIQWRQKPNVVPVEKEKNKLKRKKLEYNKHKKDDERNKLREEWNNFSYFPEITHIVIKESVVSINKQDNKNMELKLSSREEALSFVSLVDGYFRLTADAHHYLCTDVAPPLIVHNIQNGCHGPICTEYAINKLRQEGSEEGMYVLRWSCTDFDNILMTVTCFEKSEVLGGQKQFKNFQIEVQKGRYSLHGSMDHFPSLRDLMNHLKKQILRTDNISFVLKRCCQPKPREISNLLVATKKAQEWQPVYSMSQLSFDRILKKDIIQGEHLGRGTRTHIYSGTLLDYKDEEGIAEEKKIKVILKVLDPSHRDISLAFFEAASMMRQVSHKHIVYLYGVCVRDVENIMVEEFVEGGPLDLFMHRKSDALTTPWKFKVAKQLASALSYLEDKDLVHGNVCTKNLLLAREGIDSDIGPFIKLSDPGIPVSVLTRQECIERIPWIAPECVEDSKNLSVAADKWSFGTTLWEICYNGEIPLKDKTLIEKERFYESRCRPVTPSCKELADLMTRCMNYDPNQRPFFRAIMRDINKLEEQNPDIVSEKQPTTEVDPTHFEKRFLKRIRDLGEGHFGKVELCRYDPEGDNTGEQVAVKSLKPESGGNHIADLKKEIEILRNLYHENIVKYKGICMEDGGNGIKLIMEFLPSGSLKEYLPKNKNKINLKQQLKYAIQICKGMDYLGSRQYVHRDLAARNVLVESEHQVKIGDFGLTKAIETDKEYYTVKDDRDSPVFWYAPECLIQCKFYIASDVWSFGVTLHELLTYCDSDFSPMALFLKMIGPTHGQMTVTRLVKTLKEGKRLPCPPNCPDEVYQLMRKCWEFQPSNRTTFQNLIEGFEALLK
Chain of Transcription factor p65 (Mus musculus) (Q04207 whole entry): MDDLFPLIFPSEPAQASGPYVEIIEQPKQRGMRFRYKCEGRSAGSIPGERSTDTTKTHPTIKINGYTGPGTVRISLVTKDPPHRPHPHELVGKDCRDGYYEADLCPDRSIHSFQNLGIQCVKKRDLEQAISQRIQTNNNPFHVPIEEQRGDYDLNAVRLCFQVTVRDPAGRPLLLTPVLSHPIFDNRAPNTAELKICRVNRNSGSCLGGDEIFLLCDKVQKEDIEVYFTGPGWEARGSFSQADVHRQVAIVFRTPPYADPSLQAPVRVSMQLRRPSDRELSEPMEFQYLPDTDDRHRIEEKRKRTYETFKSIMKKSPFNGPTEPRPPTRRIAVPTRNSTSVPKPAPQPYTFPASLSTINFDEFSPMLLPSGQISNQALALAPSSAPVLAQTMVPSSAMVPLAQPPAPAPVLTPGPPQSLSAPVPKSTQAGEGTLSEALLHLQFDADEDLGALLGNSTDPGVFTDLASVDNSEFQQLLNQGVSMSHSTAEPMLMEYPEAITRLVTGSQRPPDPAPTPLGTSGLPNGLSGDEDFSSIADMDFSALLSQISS

In the case of `CC(C)=CCOc1c2occc2cc2ccc(=O)oc12` [PENTOSALEN], the Activity [1] is reported as “Active”, the Activity [2] is reported as “Non-Toxic” and the Activity [3] is reported as “Non-Toxic”. For the same compound, the Activity [4] was “Non-Toxic”, the Activity [5] was “Dose-dependent effect” and the Activity [6] was “Dose-dependent effect”. The Activity [7] was “Active”, the Activity [8] was “Active” and the inhibition [9] was “Dose-dependent effect”. For the same compound, the inhibition [10] was “Dose-dependent effect”, the fold change (FC) [11] was 2.2 and the fold change (FC) [12] was 1.3. For the same compound, the fold change (FC) [13] was 1.8, the fold change (FC) [14] was 1.3 and the fold change (FC) [15] was 1.2. The fold change (FC) [16] was 1.2, the inhibition [17] was “Dose-dependent effect” and the fold change (FC) [18] was 1.2. The fold change (FC) [19] was 1, the fold change (FC) [20] was 1 and the inhibition [21] was “Active”. The Activity [22] was “Non-Toxic”.
